Source: ChEMBL document CHEMBL5352425, “Discovery of the 4-aminopiperidine-based compound EM127 for the site-specific covalent inhibition of SMYD3” (Eur J Med Chem, 2022)
Calls of active or inactive are those of the source. No cut-off for these calls is given here.

Tests used:
[1] = biological target: T1, Histone-lysine N-methyltransferase SMYD3 (Homo sapiens) (UniProt Q9H7B4); test: Binding affinity to full length recombinant SMYD3 (unknown origin) overexpressed in Escherichia coli Rosetta cells assessed as covalent adduct formation by SPR analysis
T1 sequence (whole entry): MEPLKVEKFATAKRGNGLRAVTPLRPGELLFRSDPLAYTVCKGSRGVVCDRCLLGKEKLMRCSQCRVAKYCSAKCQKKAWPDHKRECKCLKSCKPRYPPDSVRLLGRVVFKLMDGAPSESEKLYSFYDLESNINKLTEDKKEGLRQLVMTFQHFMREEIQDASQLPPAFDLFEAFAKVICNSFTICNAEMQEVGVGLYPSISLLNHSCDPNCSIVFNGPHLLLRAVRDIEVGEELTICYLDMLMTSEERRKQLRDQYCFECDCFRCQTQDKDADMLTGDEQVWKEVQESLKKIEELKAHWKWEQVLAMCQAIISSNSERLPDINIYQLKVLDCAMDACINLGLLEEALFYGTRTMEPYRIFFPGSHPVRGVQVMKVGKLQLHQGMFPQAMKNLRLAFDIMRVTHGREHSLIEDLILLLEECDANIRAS
Method in brief: (§1)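 SPR on Biacore X100 at 15 °C: SMYD3 amine-coupled on CM5 chips at 6500–10000 RU, immobilised in HBS-T pH 7.4. Analysis buffer Tris-HCl 50 mM, NaCl 150 mM, 2 mM DTT, 0.05% Tween-20, 2% DMSO, pH 8.0, with or without SAM at saturating concentration. Equilibrium responses solvent-corrected.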

[2] = biological target: T1, Histone-lysine N-methyltransferase SMYD3 (Homo sapiens); test: Binding affinity to full length recombinant SMYD3 (unknown origin) at Cys186 residue overexpressed in Escherichia coli Rosetta cells assessed as covalent adduct formation measured for 24 hrs by LC-MS analysis; conditions: dose 1-100 µM
Method in brief: (§2)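 Recombinant SMYD3 expressed in E. coli Rosetta 2, final 10 μM, incubated at 23 °C in Tris 50 mM pH 8.0, 75 mM NaCl with compound at final 1, 10 or 100 μM, or equimolar 10 μM with sampling at 0–24 h. Samples DTT-denatured at 56 °C, iodoacetamide-alkylated, digested overnight with trypsin plus chymotrypsin at 30 °C, then analysed by LC-MS/MS on Q-ToF for adducted peptides. Triplicate.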

[3] = biological target: T1, Histone-lysine N-methyltransferase SMYD3 (Homo sapiens); test: Inhibition of full length recombinant SMYD3 (unknown origin) at 50 uM measured for 1 hr by LC-ESI-MS analysis relative to control
Method in brief: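 SMYD3 preincubated 1 h at 23 °C with compound (SMYD3 5 μM, compound 50 μM, 2% DMSO), or at 5 μM compound for 1 or 24 h. Stopped with H2O/AcCN/FA, peptide methylation quantified by LC-ESI-MS. Duplicate.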

[4] = tested on: MDA-MB-231; test: Downregulation of CDK2 mRNA expression in human MDA-MB-231 cells at 0.5 uM by RT-qPCR analysis; assay type: functional, cell-based
Method in brief: (§3)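 MDA-MB-231 or SMYD3-knockout (CRISPR/Cas9) MDA-MB-231 cells in DMEM/10% FBS treated 48 h with 0.5–50 μM compound, or 72 h with reference inhibitor at 10–50 μM; DMSO control. Total RNA extracted with TRI reagent, CDK2, c-MET, FN1 and N-CAD transcripts measured by RT-qPCR and quantified by the ddCT method.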

[5] = biological target: T2, Histone-lysine N-methyltransferase SMYD3 (Homo sapiens, UniProt Q9H7B4); test: Binding affinity to full length recombinant SMYD3 (unknown origin) overexpressed in Escherichia coli Rosetta cells assessed as dissociation constant by SPR analysis; method in brief: as §1
T2 sequence (Q9H7B4 whole entry): T1 sequence (whole entry)

[6] = biological target: T1, Histone-lysine N-methyltransferase SMYD3 (Homo sapiens); test: Binding affinity to full length recombinant SMYD3 (unknown origin) at Cys186 residue overexpressed in Escherichia coli Rosetta cells assessed as covalent adduct formation at 1 to 100 uM measured for 24 hrs by LC-MS analysis relative to control; conditions: dose 1-100 µM; method in brief: as §2
[7] = biological target: T1, Histone-lysine N-methyltransferase SMYD3 (Homo sapiens); test: Binding affinity to full length recombinant SMYD3 (unknown origin) at Cys186 residue overexpressed in Escherichia coli Rosetta cells assessed as covalent adduct formation at 1 to 100 uM by LC-MS analysis; conditions: dose 1-100 µM, time <= 24.0 hrs, TDE = time-dependent effect; method in brief: as §2
[8] = biological target: T1, Histone-lysine N-methyltransferase SMYD3 (Homo sapiens); test: Binding affinity to full length recombinant SMYD3 (unknown origin) at Cys186 residue overexpressed in Escherichia coli Rosetta cells assessed as covalent adduct formation at 1 to 100 uM measured after 1 hr by LC-MS analysis relative to control; conditions: dose 1-100 µM; method in brief: as §2
[9] = biological target: T2, Histone-lysine N-methyltransferase SMYD3; test: Inhibition of full length recombinant SMYD3 (unknown origin) measured at 24 hrs
[10] = biological target: T2, Histone-lysine N-methyltransferase SMYD3; test: Binding affinity to full length recombinant SMYD3 (unknown origin) overexpressed in Escherichia coli Rosetta cells assessed as inhibition constant measured after 1 hr by LC-MS analysis
[11] = biological target: T1, Histone-lysine N-methyltransferase SMYD3 (Homo sapiens); test: Binding affinity to full length recombinant SMYD3 (unknown origin) overexpressed in Escherichia coli Rosetta cells assessed as inactivation constant measured after 1 hr by LC-MS analysis
[12] = biological target: T1, Histone-lysine N-methyltransferase SMYD3 (Homo sapiens); test: Binding affinity to full length recombinant SMYD3 (unknown origin) overexpressed in Escherichia coli Rosetta cells assessed as Kinact/Ki ratio measured after 1 hr by LC-MS analysis
[13] = Stability in human plasma measured at 6 hrs by LC-MS analysis; assay type: ADME, cell-free
Method in brief: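 Compound spiked to final 10 μM into healthy-volunteer human plasma and held at 37 °C with gentle agitation. At 0–360 min, proteins precipitated with ice-cold acetonitrile containing propranolol internal standard. Supernatant dried, reconstituted, analysed by LC-MS with SIM (m/z 312; IS 260). Analyte/IS peak-area ratio followed over time, relative to time 0.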

[14] = tested on: MDA-MB-231; test: Downregulation of C-MET mRNA expression in human MDA-MB-231 cells at 0.5 uM by RT-qPCR analysis; assay type: functional, cell-based; method in brief: as §3
[15] = tested on: MDA-MB-231; test: Effect on CDK2 mRNA expression in SMYD3 knockout human MDA-MB-231 cells at 0.5 to 5 uM measured for 48 to 72 hrs by RT-qPCR analysis; assay type: functional, cell-based; conditions: dose 0.5-5 µM, time 48-72 hrs; method in brief: as §3
[16] = tested on: MDA-MB-231; test: Effect on c-MET mRNA expression in SMYD3 knockout human MDA-MB-231 cells at 0.5 to 5 uM measured for 48 to 72 hrs by RT-qPCR analysis; assay type: functional, cell-based; conditions: dose 0.5-5 µM, time 48-72 hrs; method in brief: as §3
[17] = tested on: MDA-MB-231; test: Effect on FN1 mRNA expression in SMYD3 knockout human MDA-MB-231 cells at 0.5 to 5 uM measured for 48 to 72 hrs by RT-qPCR analysis; assay type: functional, cell-based; conditions: dose 0.5-5 µM, time 48-72 hrs; method in brief: as §3
[18] = tested on: MDA-MB-231; test: Effect on N-cadherin mRNA expression in SMYD3 knockout human MDA-MB-231 cells at 0.5 to 5 uM measured for 48 to 72 hrs by RT-qPCR analysis; assay type: functional, cell-based; conditions: dose 0.5-5 µM, time 48-72 hrs; method in brief: as §3
[19] = biological target: T1, Histone-lysine N-methyltransferase SMYD3 (Homo sapiens); test: Inhibition of SMYD3 in human HCT-116 cells assessed as decrease in ERK1/2 phosphorylation upto 5 uM by immunoblotting analysis; assay type: cell-based; conditions: time 48-72 hrs, TDE = time-dependent effect
Method in brief: (§4)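 HCT116 or MDA-MB-231 cells treated with compound, DMSO as control. Whole-cell lysates in Tris/EDTA/NaCl/1% Triton X-100 with protease and phosphatase inhibitors. 20 μg protein run on 7.5% SDS-PAGE and blotted to nitrocellulose, probed for phospho-ERK1/2 (Thr202/Tyr204), total ERK1/2 and cleaved PARP, with actin as loading control.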

[20] = biological target: T1, Histone-lysine N-methyltransferase SMYD3 (Homo sapiens); test: Inhibition of SMYD3 in human HCT-116 cells assessed as decrease in ERK1/2 phosphorylation measured for 48 to 72 hrs by immunoblotting analysis; assay type: cell-based; conditions: dose <= 5.0 µM, time 48-72 hrs; method in brief: as §4
[21] = biological target: T1, Histone-lysine N-methyltransferase SMYD3 (Homo sapiens); test: Inhibition of SMYD3 in human MDA-MB-231 cells assessed as decrease in ERK1/2 phosphorylation upto 5 uM by immunoblotting analysis; assay type: cell-based; conditions: time 48-72 hrs, TDE = time-dependent effect; method in brief: as §4
[22] = biological target: T1, Histone-lysine N-methyltransferase SMYD3 (Homo sapiens); test: Inhibition of SMYD3 in human MDA-MB-231 cells assessed as decrease in ERK1/2 phosphorylation measured for 48 to 72 hrs by immunoblotting analysis; assay type: cell-based; conditions: dose <= 5.0 µM, time 48-72 hrs; method in brief: as §4
[23] = biological target: T1, Histone-lysine N-methyltransferase SMYD3 (Homo sapiens); test: Inhibition of SMYD3 in human MDA-MB-231 cells assessed as decrease in cleaved PARP level at 5 uM measured for 48 to 72 hrs by immunoblotting analysis; assay type: cell-based; conditions: time 48-72 hrs; method in brief: as §4
[24] = biological target: T1, Histone-lysine N-methyltransferase SMYD3 (Homo sapiens); test: Inhibition of full length recombinant SMYD3 (unknown origin) at 5 uM measured at 24 hrs by LC-ESI-MS analysis relative to control
[25] = biological target: T1, Histone-lysine N-methyltransferase SMYD3 (Homo sapiens); test: Inhibition of SMYD3 in human HCT-116 cells assessed as increase in cleaved PARP level at 5 uM measured for 48 to 72 hrs by immunoblotting analysis; conditions: time 48-72 hrs
[26] = tested on: MDA-MB-231; test: Antiproliferative activity against in human MDA-MB-231 cells assessed as reduction in cell viability measured after 48 hrs by trypan blue staining based phase contrast microscopic analysis; assay type: functional
Method in brief: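 MDA-MB-231 cells in DMEM with 10% FBS and penicillin/streptomycin at 37 °C, 5% CO2, treated 48 h at 5 μM (vehicle 0.5% DMSO, DMSO control). Floating plus trypsinized adherent cells pooled, mixed with 0.01% trypan blue, unstained and stained cells counted by phase-contrast microscopy, % viable cells calculated. Mean ± SD, n=3.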

[27] = biological target: T1, Histone-lysine N-methyltransferase SMYD3 (Homo sapiens); test: Inhibition of SMYD3 in human HCT-116 cells assessed as decrease in cleaved PARP level at 5 uM measured for 48 to 72 hrs by immunoblotting analysis; assay type: cell-based; conditions: time 48-72 hrs; method in brief: as §4
[28] = tested on: MDA-MB-231; test: Downregulation of CDK2 mRNA expression in human MDA-MB-231 cells at 50 uM measured for 48 to 72 hrs by RT-qPCR analysis; assay type: functional, cell-based; conditions: time 48-72 hrs; method in brief: as §3
[29] = tested on: MDA-MB-231; test: Downregulation of c-MET mRNA expression in human MDA-MB-231 cells at 50 uM measured for 48 to 72 hrs by RT-qPCR analysis; assay type: functional, cell-based; conditions: time 48-72 hrs; method in brief: as §3
[30] = tested on: MDA-MB-231; test: Downregulation of FN1 mRNA expression in human MDA-MB-231 cells at 50 uM measured for 48 to 72 hrs by RT-qPCR analysis; assay type: functional, cell-based; conditions: time 48-72 hrs; method in brief: as §3
[31] = tested on: MDA-MB-231; test: Downregulation of N-cadherin mRNA expression in human MDA-MB-231 cells at 50 uM measured for 48 to 72 hrs by RT-qPCR analysis; assay type: functional, cell-based; conditions: time 48-72 hrs; method in brief: as §3

Activity [1]	Activity [2]	inhibition [3]	Kd [5]	IC50 [9]	inhibition [19]	inhibition [20]	inhibition [21]	inhibition [22]	inhibition [23]	inhibition [24]	Compound	further results
Active	Dose-Dependent Effect	14%									O=C(CCl)NC1CCN(C(=O)c2cc(C3CC3)on2)CC1	
Active	Dose-Dependent Effect	92.1%	13 µM	0.37 µM	Tde	Dose-Dependent Effect	Tde	Dose-Dependent Effect	Active	85.6%	O=C(NC1CCN(C(=O)CCl)CC1)c1cc(C2CC2)on1	Activity [4]: Active; Activity [6]: 100%; Activity [7]: Tde; Activity [8]: 50%; Ki [10]: 6.11 µM; Kinact [11]: 4.49 10^-4/s; Ratio [12]: 73.5 M⁻¹ s⁻¹; remaining at 6 h [13]: 76%; Activity [14]: Active; Activity [15]: inactive; Activity [16]: inactive; Activity [17]: inactive; Activity [18]: inactive; inhibition [25]: Active
		29.1%	32 µM		Tde	Dose-Dependent Effect	Tde	Dose-Dependent Effect	inactive		O=C(NC1CCNCC1)c1cc(C2CC2)on1	Activity [26]: inactive; inhibition [27]: inactive
inactive		< 5%									Cc1cc(C(=O)N2CCC(NC(=O)CCl)CC2)no1	
		5%									NC1CCN(C(=O)c2cc(C3CC3)on2)CC1	
		100%		0.689 µM						50.2%	O=C1Cc2cc(C(=O)N[C@H]3C[C@H]4CC[C@@H](C3)C4S(=O)(=O)CC3CCN(CCCC(F)(F)F)CC3)c(Cl)cc2N1 (some centres not stated)	Activity [28]: Active; Activity [29]: Active; Activity [30]: Active; Activity [31]: Active
